Assay results: ChEMBL document CHEMBL1124160, “Synthetic aci-reductones: 3,4-dihydroxy-2H-1-benzopyran-2-ones and their cis- and trans-4a,5,6,7,8,8a-hexahydro diastereomers. Antiaggregatory, antilipidemic, and redox properties compared to those of the 4-substituted 2-hydroxytetronic acids” (J Med Chem, 1988); call rule not given here
pIC50: −log10 of the molar value.

Key:
Format in all cases: functional, organism-based
Homo sapiens [1] = species on record: Homo sapiens; assay: Inhibition of arachidonic acid (AA) induced serotonin secretion
How it was run: (§1)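 Platelets in human platelet-rich plasma prelabeled with [14C]serotonin; dense-granule secretion read as released radioactivity. Compounds in deoxygenated 10 mM sodium phosphate/0.9% NaCl pH 7.4, given 1 min before ADP (1–5 μM), AA (0.2–1 mM) or U46619 (0.3–0.5 μM). Top drug levels 4000–5000 μM; mean ± SEM across donors.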

Homo sapiens [2] = species on record: Homo sapiens; assay: Inhibition of adenosine diphosphate (ADP) induced serotonin secretion; how it was run: as §1
Homo sapiens [3] = species on record: Homo sapiens; assay: Inhibition of adenosine diphosphate (ADP) induced human platelet aggregation
How it was run: (§2)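 Human platelet-rich plasma from drug-free volunteers (no medication ≥10 days). Compounds prepared fresh in N2-deoxygenated 10 mM sodium phosphate/0.9% NaCl pH 7.4 (one in DMSO, final 0.14%), added 1 min before inducer: ADP 1–5 μM, AA 0.2–1 mM or U46619 0.3–0.5 μM. Turbidometric aggregometry; IC50 from light-transmittance amplitude at 6 min (ADP, secondary wave) or 4 min (AA, U46619); mean ± SEM over donors.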

Homo sapiens [4] = species on record: Homo sapiens; assay: Inhibition of arachidonic acid (AA) induced human platelet aggregation; how it was run: as §2
Homo sapiens [5] = species on record: Homo sapiens; assay: Inhibition of U-46,619 induced human platelet aggregation; how it was run: as §2
Homo sapiens [6] = species on record: Homo sapiens; assay: Inhibition of U-46,619 induced serotonin secretion; how it was run: as §1
Homo sapiens [7] = species on record: Homo sapiens; assay: Inhibition of U-46,619 induced serotonin secretion; c=No response; how it was run: as §1

SMILES | pIC50 (Homo sapiens [1]) | pIC50 (Homo sapiens [2]) | pIC50 (Homo sapiens [3]) | pIC50 (Homo sapiens [4]) | pIC50 (Homo sapiens [5]) | pIC50 (Homo sapiens [6]) | IC50 (Homo sapiens [7])
CC(=O)Oc1ccccc1C(=O)O [ASPIRIN] | 4.02 | 4.30 | 4.23 | 4.05 |  |  | 
O=c1c(O)c(O)oc2ccc(O)cc12 | 2.47 | 2.82 | 2.85 | 2.46 | < 2.40 | < 2.40 | 
O=C1C(O)=C(O)OC12CCCCC2 | < 2.40 | < 2.52 | < 2.48 | < 2.40 | < 2.40 | < 2.40 | 
O=c1c(O)c(O)oc2cc3c(cc12)OCO3 | 2.81 | 3.41 | 3.37 | 2.40 | 2.96 | 3.13 | 
CC(C)(C)c1cc2oc(O)c(O)c(=O)c2cc1O | < 2.40 | 2.66 | 2.78 | < 2.40 | < 2.40 | < 2.40 | 
O=c1c(O)c(O)oc2ccc(-c3ccccc3)cc12 | 3.39 | 3.35 | 3.28 | 3.60 | 3.37 | 3.46 | 
COc1ccc2c(c1)c(CC(=O)O)c(C)n2C(=O)c1ccc(Cl)cc1 [INDOMETHACIN] | 6.00 | 6.15 | 6.10 | 6.00 |  |  | 
O=C1C(O)=C(O)OC12CCCC2 | < 2.40 | < 2.40 | < 2.40 | < 2.40 | < 2.40 | < 2.40 | 

Second part, the compound after the results:

pIC50 (Homo sapiens [1]) | pIC50 (Homo sapiens [2]) | pIC50 (Homo sapiens [3]) | pIC50 (Homo sapiens [4]) | pIC50 (Homo sapiens [5]) | pIC50 (Homo sapiens [6]) | IC50 (Homo sapiens [7]) | SMILES
2.95 | 3.29 | 3.30 | 3.11 | 2.85 |  |  | O=c1c(O)c(O)oc2ccc(Cl)cc12
3.03 | 3.33 | 3.27 | 3.25 | 2.47 | 2.40 |  | O=c1c(O)c(O)oc2ccccc12
< 2.40 | 3.39 | 3.35 | < 2.40 | < 2.40 | < 2.40 |  | O=C1C(O)=C(O)OC2CCCCC12 (configuration not stated)
< 2.40 | 2.92 | 2.96 | < 2.40 | < 2.40 | < 2.40 |  | O=C1C(O)=C(O)OC1c1ccc(Cl)cc1 (configuration not stated)
< 2.40 | 3.31 | 3.32 | < 2.40 | 2.51 |  | Not Active | O=C1C(O)=C(O)OC2CCCC[C@H]12 (some centres not stated)
< 2.46 |  |  | < 2.49 | < 2.40 | 2.51 |  | CC(C)(Oc1ccc(Cl)cc1)C(=O)O [CLOFIBRIC ACID]
